# Assay outcomes from PubChem BioAssay.
# Shown are actives, neighbours in structure and some others; about 3.3% of the full set was active somewhere.
# HTRA1 inh: HTRA1 serine protease inhibitors, primary screen, biochemical, fluorescence polarization, HTS; Q92743; 0.5% of 340,000 active; inhibition, % at 5.96 µM; AID 504803, 2011; recombinant HTRA1, FP-rhodamine activity-based probe; in the data active means inhibition above about 36%;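 further: 0% = enzyme with DMSO and 100% = wells lacking enzyme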
# ABHD4 inh: ABHD4 inhibitors, primary screen, biochemical, fluorescence polarization, mouse; (Lyso)-N-acylphosphatidylethanolamine lipase (Mus musculus), Q8VD66; purified mABHD4, FP-Rh probe fluorescence polarization; inhibition, % at 8.92 µM; 0.54% of 370,000 active;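 active means inhibition exceeding the mean over every tested compound plus 3 SD, cut at about 30% in these data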;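 further: 0% = plate median of compound wells and 100% = S159A mutant with DMSO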
#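 Assay system: mouse ABHD4 enzyme, wild type / Also added: fluorescent activity-based probe FP-Rh / Doses: single nominal dose of 8.92 µM, 0.89% DMSO final / Timing: 45 min compound pre-incubation plus 60 min probe step, 25 °C / Signal: FP readout, ex 525 nm / em 598 nm / Control set: S159A mutant/DMSO as 100%, compound-well median as 0%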
# SIAE primary: human SIAE inhibitors, primary screen, biochemical, fluorescence polarization, FP-Rh probe, 1536-well HTS; Sialate O-acetylesterase (Homo sapiens), Q9HAT2; SIAE FP-Rh probe binding; AID 1053197, 2014; inhibition, % at 9.66 µM; 0.69% of 370,000 active;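 active means inhibition above a cutoff: mean of compounds within the control limits plus 3 SD of those, cut at about 17% in these data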;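 further: 0% = plate median of compound wells and 100% = probe without SIAE protein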
# PRMT1 FP inh: PRMT1 methyltransferase inhibitors, primary screen, biochemical, fluorescence polarization. Protein arginine N-methyltransferase 1 (Homo sapiens), Q99873. recombinant PRMT1, activity-based probe fluorescence polarization. inhibition, % at 2.79 µM. 1.3% of 370,000 active;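 active means inhibition above about 21% made by adding two undisclosed values, limit read from the data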
# Target sequence (Q99873 whole entry, looked up): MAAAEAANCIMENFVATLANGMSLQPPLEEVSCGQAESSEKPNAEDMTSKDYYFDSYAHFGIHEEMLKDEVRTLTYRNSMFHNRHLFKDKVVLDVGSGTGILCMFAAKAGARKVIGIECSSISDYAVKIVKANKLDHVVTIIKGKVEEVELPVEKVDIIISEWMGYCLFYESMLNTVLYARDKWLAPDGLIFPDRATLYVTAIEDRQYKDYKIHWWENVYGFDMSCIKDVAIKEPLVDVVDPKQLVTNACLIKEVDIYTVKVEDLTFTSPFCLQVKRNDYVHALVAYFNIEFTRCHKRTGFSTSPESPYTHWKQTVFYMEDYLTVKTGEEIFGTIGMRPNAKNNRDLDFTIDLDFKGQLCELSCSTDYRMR
# rCAG RNA binder: binders of r(CAG) RNA repeats, primary screen, biochemical, fluorescence | r(CAG) RNA repeat, TO-PRO-1 dye displacement fluorescence | inhibition, % at 3 µM | 1.3% of 370,000 active | AID 651821, 2012;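 active means inhibition above the plate cutoff, the mean of all test compounds on that plate plus 3 SD, cut at about 35% in these data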;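 further: 0% = DMSO alone and 100% = 100 µM mitoxantrone as full dye displacement; higher means more dye released from RNA so lower well fluorescence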
# Starred values were filed as active, the others as inactive; nt = no result shown.
SMILES,HTRA1 inh,ABHD4 inh,SIAE primary,PRMT1 FP inh,rCAG RNA binder
CCOC(=O)[C@]12CCCCC/C=C\1N(CCc1ccc(Cl)cc1)C(=O)[C@H]2CC(=O)N1CCC(c2ccccc2)CC1,nt,-5,1,1,9
Cc1ccc(C)c(-n2sc3ccc(F)cc3c2=O)c1,-5,20,17,91*,-1
Cc1[nH]c2ccc(C(=O)NCCCN(C)C3CCCCC3)cc2c1C,2,-7,-2,-5,3
Cc1ccc(CNc2ccc3c(c2)OCO3)cc1,49*,nt,nt,nt,nt
CC(=O)c1cccc(CN2CCCC(C(=O)Nc3cccc(-n4cccn4)c3)C2)c1 (stereo unspecified),1,-11,1,22*,-1
CC(Sc1ccccc1)C(=O)NNC(=O)c1ccncc1 (stereo unspecified),-5,4,1,21*,-2
CC1(C)CC(=O)C2=C(C1)c1c(ccc3ccccc13)NC2c1ccc(C(=O)O)cc1 (stereo unspecified),2,-1,14,-3,7
Cc1cc(C)n(CC(=O)NNC(=O)CCNC(=O)c2ccccc2Cl)n1,5,0,1,-4,0
O=C(O)c1ccc2c(c1)C(=O)/C(=C/c1ccccc1)C2=O,7,31*,-7,25*,21
Cc1ccc(C(=O)Nc2nc3ccccc3c(=O)s2)cc1,-12,13,1,59*,2
NC1=C(Br)C(=O)c2ncccc2C1=O,14,6,2,10,2
CC1(C2CC(=O)c3c(O)ccc(O)c3C2)OCCO1 (stereo unspecified),-3,2,0,2,2
S=c1[nH]nc(-c2ccc3ccccc3n2)n1-c1ccccc1,5,3,2,23*,4
CCOC(=O)N1CCN(C(=O)c2noc3c2COc2ccccc2-3)CC1,1,9,2,0,-8
CCCCOC(=O)c1ccc(NC(=O)Nc2ccc(OC)c(OC)c2)cc1,-2,13,20*,-3,10
CCCOc1ccc(/C(O)=C2\C(=O)C(=O)N(c3ccccn3)C2c2ccccc2F)cc1C (stereo unspecified),-5,-1,-7,-1,17
Cc1ccsc1CNC(=O)c1c(-c2ccccc2)noc1C,3,-7,0,-8,0
CCOC(=O)C1CCCN(C(=O)c2ccc(-c3ccc([N+](=O)[O-])cc3)o2)C1 (stereo unspecified),1,17,-1,24*,11
Cc1cc(OCC(=O)OCC(=O)NC2CCCCC2C)ccc1Cl (stereo unspecified),6,-2,-4,-2,1
COc1cc(/C=C2\CCC/C(=C\c3ccc(O)c(OC)c3)C2=O)ccc1O,21,12,-1,22*,22
COC(=O)Nc1cc(C(=O)c2ccc(Cl)cc2Cl)c[nH]1,-13,-45,-18,24*,9
CCOc1cc(CNc2ccc(O)cc2)ccc1OCc1ccc(Cl)cc1Cl,62*,nt,nt,nt,nt
COc1cc(-c2nnc(-c3cccs3)o2)cc(OC)c1OC,-3,-5,18*,0,1
Cc1cc(C(=O)NN)c2cc(Br)ccc2n1,-2,-3,3,-1,6
CC[n+]1c(C)sc2cc(OC)ccc21,0,6,5,54*,-4
CN1CCN(c2cc(N3CCN(C(=O)c4ccco4)CC3)c3c4c(onc24)-c2ccccc2C3=O)CC1,63*,nt,nt,nt,nt
O=C(COc1ccc2c(c1)oc(=O)c1ccccc12)N[C@@H](Cc1ccccc1)C(=O)O,-3,-9,-1,13,34
Cc1ccc(C(=O)NCc2cccnc2)cc1S(=O)(=O)N1CCCCCC1,0,1,-3,-4,-3
CCOC(=O)C1(Cc2cccc(OC)c2)CCCN(C(=O)c2cc(C)on2)C1 (stereo unspecified),-4,-7,0,-1,-8
Cc1cc(C)c2nc(N3CCCN(C(=O)c4ccco4)CC3)c(C#N)cc2c1,-24,2,-2,22*,6
